The values that follow come from ChEMBL document CHEMBL1125114, “Cardiotonic agents. 6. Histamine analogues as potential cardiovascular selective H2 agonists” (J Med Chem, 1990).

Assay [1] is filed under the species Mustela putorius furo. Put plainly: In vitro inotropy blocking studies in ferret papillary muscle in the presence of 10 uM cimetidine; NB-Not Blocked. Type of assay: functional, tissue-based. As to conditions: Muscle tissue. In short, it runs like this:
(§1)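 Ferret papillary muscle dose-response repeated in the presence of antagonist (cimetidine). A rise of at least 1 order of magnitude in the measured C20 was scored as a blocked inotropic response.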

Assay [2] is filed under the species Mustela putorius furo. Put plainly: In vitro inotropy blocking studies in ferret papillary muscle in the presence of 100 uM nadolol; B-Blocked. As to conditions: Muscle tissue. Type of assay: functional, tissue-based. The method, boiled down: (§2)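 Ferret papillary muscle dose-response repeated in the presence of 100 μM nadolol. A rise of at least 1 order of magnitude in the measured C20 was scored as a blocked inotropic response.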

Assay [3] can be described thus: Concentration which gives 20% increase in the force contraction in ferret papillary muscle. Type of assay: functional, Mustela putorius furo, Muscle tissue. In short, it runs like this: (§3)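 Isolated ferret papillary muscle, force of contraction recorded over a dose-response range. C20 = concentration giving a 20% increase in contractile force. Single experiments reported individually; with three or more runs, mean and range given.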

For assay [4], the species on record is Cavia porcellus. Put plainly: Chronotropic effect of histamine at 5 ug/mL in guinea pig atrium; NR-Not reached. It counts as functional, Cardiac atrium.
For assay [5], the species on record is Cavia porcellus. Put plainly: Contractile response of histamine at 0.5 ug/mL in guinea pig ileum. Type of assay: functional. In short, it runs like this: (§4)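 Isolated guinea pig ileum, H1 activity. Value is the concentration giving 50% of the contractile response of histamine at 0.5 μg/mL, taken from dose-response curves. Reported as mean ± SEM of three separate dose-response determinations. Response sensitivity checked with mepyramine.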

Assay [6] relates to Cavia porcellus. Kind of assay: In vivo percent change in air way overflow in guinea pig was determined at a dose of 10 mg/kg/hr. It counts as functional.
Assay [7] has as its system Cavia porcellus. Put plainly: In vivo percent change in mean arterial pressure in guinea pig was determined at a dose of 10 mg/kg/hr. Type of assay: functional, Artery. In short, it runs like this:
(§5)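 Pentobarbital-anesthetized guinea pigs with stomach ligated to contain gastric fluid. After 30 min stabilization, blood pressure, heart rate, LVEDP and LV dP/dtmax were recorded at 1-min intervals. Compound given by iv infusion for 60 min, then monitored 10 min more. Gastric contents were titrated against 0.1 N NaOH. Value is the average maximum % change from control in the 10 min after infusion, mean ± SEM.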

The test system of assay [8] is Cavia porcellus. Kind of assay: In vivo percent change in total acid secretion in guinea pig was determined at a dose of 10 mg/kg/hr. Type of assay: functional. The method, boiled down:
as §5

The subject of assay [9] is Rattus norvegicus. Put plainly: In vivo effect on gastric acid secretion in rat was determined after subcutaneous administration; NC-No change. Type of assay: functional, organism-based. As to conditions: Stomach. In short, it runs like this: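 Rats, subcutaneous dosing, gastric acid secretion stimulation. ED50 is the dose giving a 50% increase in acid secretion over control. Reported as mean ± SEM of three separate dose-response determinations.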

Assay [10] in a line: dP/dt value of the compound. Also noted: unit not given here. Type of assay: functional.
Assay [11] is filed under the species Mustela putorius furo. Put plainly: Concentration of compound which gives 20% increase in the force contraction in ferret papillary muscle; NR-Not reached. It counts as functional, tissue-based. The settings on record: Muscle tissue. The method, boiled down: as §3
Assay [12] in a line: Concentration of compound which gives 20% increase in the force contraction in ferret papillary muscle. Type of assay: functional, Mustela putorius furo, Muscle tissue. In short, it runs like this: (§6)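 Ferret papillary muscle force of contraction. C20 is the concentration giving a 20% increase in force. Values come from individual experiments; where three or more runs were done, the mean and range are given. NR means not reached.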

The species entered for assay [13] is Mustela putorius furo. Put plainly: Concentration of compound which gives 20% increase in the force contraction in ferret papillary muscle;NR- Not reached. Type of assay: functional, tissue-based. The settings on record: Muscle tissue. The method, boiled down: as §6
Assay [14] is filed under the species Mustela putorius furo. Put plainly: (§7) In vitro inotropy blocking studies in ferret papillary muscle in the presence of 10 uM cimetidine; B-Blocked. It counts as functional, tissue-based. As to conditions: Muscle tissue.
For assay [15], the species on record is Mustela putorius furo. Kind of assay: (§8) In vitro inotropy blocking studies in ferret papillary muscle in the presence of 100 uM nadolol; NB-Not Blocked. Type of assay: functional, tissue-based. As to conditions: Muscle tissue. The method, boiled down:
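Ferret papillary muscle inotropic dose-response curves repeated in the presence of each antagonist (nadolol at 100 μM). A rise in C20 of at least one order of magnitude was scored as a blocked response.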

In assay [16] the test system is Cavia porcellus. Put plainly: In vivo percent change in airway overflow in guinea pig was determined at a dose of 7.5 mg/kg/h. Type of assay: functional.
Assay [17] concerns Cavia porcellus. Kind of assay: In vivo percent change in heart rate in guinea pig was determined at a dose of 7.5 mg/kg/h. It counts as functional.
In assay [18] the test system is Cavia porcellus. Kind of assay: In vivo percent change in mean arterial pressure in guinea pig was determined at a dose of 7.5 mg/kg/h. Type of assay: functional, Artery.
In assay [19] the test system is Cavia porcellus. Kind of assay: In vivo percent change in total acid secretion in guinea pig was determined at a dose of 7.5 mg/kg/h. Type of assay: functional.
For assay [20], the system named is Rattus norvegicus. Kind of assay: In vivo effect on gastric acid secretion in rat was determined after subcutaneous administration. Type of assay: functional. The settings on record: Stomach, sc. In short, it runs like this: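 Rats, subcutaneous dosing, gastric acid secretion measured by the method of Hagiwara and co-workers. ED50 = dose giving a 50% increase in acid secretion over control. Mean ± SEM of three separate dose-response determinations.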

The species named for assay [21] is Mustela putorius furo. The assay is described as §7. Type of assay: functional, tissue-based. The settings on record: Muscle tissue. The method, boiled down: as §1
This is another data set of the same source.

The species named for assay [22] is Mustela putorius furo. The description is as §8. Type of assay: functional, tissue-based. The settings on record: Muscle tissue. In short, it runs like this:
as §2
This is another data set of the same source.

The species entered for assay [23] is Cavia porcellus. Put plainly: In vitro chronotropic effect of histamine at 5 ug/mL in guinea pig atrium. It counts as functional. The settings on record: Cardiac atrium. In short, it runs like this: (§9)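 Spontaneously beating guinea pig right atria. Value is the concentration giving 50% of the chronotropic effect of histamine at 5 μg/mL, taken from dose-response curves. Reported as mean ± SEM of three separate dose-response determinations. Response sensitivity checked with cimetidine.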

The species entered for assay [24] is Cavia porcellus. Put plainly: In vitro contractile response of histamine at 0.5 ug/mL in guinea pig ileum. Type of assay: functional. The method, boiled down: as §4
Assay [25] in a line: dp/dt value of the compound. It counts as functional. In short, it runs like this: as §5
The species named for assay [26] is Cavia porcellus. Kind of assay: Chronotropic effect of histamine at 5 ug/mL in guinea pig atrium. Type of assay: functional, Cardiac atrium. In short, it runs like this:
as §9

The test system of assay [27] is Cavia porcellus. Kind of assay: In vivo percent change in airway overflow in guinea pig was determined at a dose of 30 mg/kg/h. It counts as functional.
Assay [28] deals with Cavia porcellus. Put plainly: In vivo percent change in heart rate in guinea pig was determined at a dose of 30 mg/kg/h. It counts as functional. In short, it runs like this:
as §5

Assay [29] deals with Cavia porcellus. Kind of assay: In vivo percent change in total acid secretion in guinea pig was determined at a dose of 30 mg/kg/h. Type of assay: functional. In short, it runs like this:
as §5

Where [30] appears, read: Cavia porcellus, Ileum, read-out: EC50.

Structures are written as SMILES. Several values for one entry are separate records, joined by “and”; a condition that tells them apart may be missing. Equal values may be shown once. Activity calls are given as the source filed them. The rule behind the calls is not given here. Where only a bound is given, the exact number is not on record here.

With `CC(CCc1ccc(O)cc1)N(C)CCc1c[nH]cn1` (stereo unspecified), the Activity result in the assay listed under Mustela putorius furo [1] is “Not blocked”; in the assay filed under Mustela putorius furo [2], “Blocked”. Also, the C20 in [3] was 0.13 uM l-1 and 0.16 uM l-1. For the same compound, the EC50 entry in the assay listed under Cavia porcellus [4] is reported as “Not reached”; in the assay listed under Cavia porcellus [5], 128 uM l-1. Moreover, the values for the Change in the assay on Cavia porcellus [6], in the assay on Cavia porcellus [7] and with Cavia porcellus [8] were 39%, 5% and 22%, respectively. Also, the ED50 result in the assay on Rattus norvegicus [9] was “inactive”. This compound also gave a dP/dt in [10] of 29.

In the case of `Cc1[nH]cnc1CCNCCNC(=O)c1ccncc1`, the C20 entry in the assay listed under Mustela putorius furo [11] is on record as “Not reached”.

As for `CCCCCCCN(C)CCc1c[nH]cn1`, the C20 in assay [12] is on record as above 57 uM l-1.

Turning to `O=C(NCCNCCc1c[nH]cn1)c1ccccc1`, the C20 in assay [3] was above 66 uM l-1.

With `CN(CC/C=C/c1ccccc1)CCc1c[nH]cn1`, the Activity entry in the assay filed under Mustela putorius furo [1] was “Not blocked”; in the assay listed under Mustela putorius furo [2], “Blocked”.

With `NC(C/C=C/c1ccccc1)CCc1c[nH]cn1` (stereo unspecified), the C20 entry in the assay listed under Mustela putorius furo [13] is “Not reached”.

On to `CCCCCCC(=O)NCCc1c[nH]cn1`, for which the Activity entry in the assay listed under Mustela putorius furo [14] was “Blocked”; in the assay filed under Mustela putorius furo [15] it was “Not blocked”. The compound also returned a C20 in assay [3] of 7.3 uM l-1. For the same compound, the figures for the EC50 result in the assay filed under Cavia porcellus [4] and in the assay filed under Cavia porcellus [5] (setting [30]) were “Not reached” and 50.6 µM, respectively. Further, the Change with Cavia porcellus [16] was determined as 197%; in the assay with Cavia porcellus [17], 41%; with Cavia porcellus [18] it was 33%; in the assay with Cavia porcellus [19], 160%. This compound registered an ED50 with Rattus norvegicus [20] of 5.9 mg/kg. The compound also returned a dP/dt in [10] of 146.

Regarding `NCCc1c[nH]cn1` [HISTAMINE], the result in the assay filed under Mustela putorius furo [21] was Active. Besides, the result in the assay listed under Mustela putorius furo [22] was inactive. Further, the C20 in assay [12] worked out at 0.42 uM l-1. For the same compound, the values for the EC50 in the assay filed under Cavia porcellus [23] and in the assay filed under Cavia porcellus [24] were 0.98 µM and 0.24 µM, respectively. In addition, the 50% effect level in the assay with Rattus norvegicus [20] (ED50) was put at a dose of 2.7 mg/kg. This compound came in with a dP/dt in assay [25] of 132.

`CCCN(CCc1c[nH]cn1)C(C)CCc1ccc(O)cc1` (stereo unspecified): the Activity result in the assay filed under Mustela putorius furo [14] and in the assay filed under Mustela putorius furo [2] was “Blocked” throughout. The C20 in [3] turned out to be 4.9 uM l-1.

For `NC(C/C=C/c1ccccc1)Cc1c[nH]cn1` (stereo unspecified), the figures for the Activity entry in the assay filed under Mustela putorius furo [14] and in the assay listed under Mustela putorius furo [15] were “Blocked” and “Not blocked”, respectively. This compound showed a C20 in [3] of 13 uM l-1. The results for the EC50 in the assay filed under Cavia porcellus [26] and in the assay filed under Cavia porcellus [5] (setting [30]) were 184 uM l-1 and 7.23 µM, respectively. Besides, the values for the Change with Cavia porcellus [27], in the assay on Cavia porcellus [28] and in the assay on Cavia porcellus [29] were 45%, 5% and 169%, respectively. In addition, in the assay on Rattus norvegicus [9], the ED50 entry is “inactive”. In addition, in [10], the dP/dt was determined as 68.

With `Cc1[nH]cnc1CCNCCN`, in the assay listed under Mustela putorius furo [11], the C20 result is reported as “Not reached”.

In the case of `c1coc(CNCCc2c[nH]cn2)c1`, the Activity result in the assay filed under Mustela putorius furo [2] is “Blocked”. This compound also returned a C20 in assay [3] of 27 uM l-1.

Turning to `Cc1[nH]cnc1CCNCCNC(=O)c1ccc(NS(C)(=O)=O)cc1`, in [3], the C20 is 20 uM l-1 and 40 uM l-1.
